For 30 molecules, Activity and IC50 results are on record in ChEMBL document CHEMBL1138230, “Synthesis and SAR comparison of regioisomeric aryl naphthyridines as potent mGlu5 receptor antagonists” (Bioorg Med Chem Lett, 2007).

pIC50: −log10 of the molar value. Where only a bound is given, the exact number is not on record here.

In general, pIC50 refers to the negative decadic logarithm of the IC50, by convention in mol/L.

In one data set the test system is Rattus norvegicus. The experiment in a line: Inhibition of change in hind paw weight distribution in monosodium iodoacetate-induced osteoarthritis rat model at 10 mg/kg, ip after 6 hrs. In kind it is organism-based. Set-up: dose 10 mg/kg, route intraperitoneal. The following applies: in vivo.
Consider `COc1cc(OC)cc(-c2ccc3ccc(C)nc3n2)c1`, for which the result was Active.

In another data set the target is Metabotropic glutamate receptor 5 (Rattus norvegicus, UniProt P31424). The data set can be described thus: Antagonist activity at rat mGlu5 receptor expressed in CHO cells assessed as inhibition of quisqualate-stimulated calcium mobilization. In kind it is functional, cell-based.
Chain of Metabotropic glutamate receptor 5 (P31424 whole entry): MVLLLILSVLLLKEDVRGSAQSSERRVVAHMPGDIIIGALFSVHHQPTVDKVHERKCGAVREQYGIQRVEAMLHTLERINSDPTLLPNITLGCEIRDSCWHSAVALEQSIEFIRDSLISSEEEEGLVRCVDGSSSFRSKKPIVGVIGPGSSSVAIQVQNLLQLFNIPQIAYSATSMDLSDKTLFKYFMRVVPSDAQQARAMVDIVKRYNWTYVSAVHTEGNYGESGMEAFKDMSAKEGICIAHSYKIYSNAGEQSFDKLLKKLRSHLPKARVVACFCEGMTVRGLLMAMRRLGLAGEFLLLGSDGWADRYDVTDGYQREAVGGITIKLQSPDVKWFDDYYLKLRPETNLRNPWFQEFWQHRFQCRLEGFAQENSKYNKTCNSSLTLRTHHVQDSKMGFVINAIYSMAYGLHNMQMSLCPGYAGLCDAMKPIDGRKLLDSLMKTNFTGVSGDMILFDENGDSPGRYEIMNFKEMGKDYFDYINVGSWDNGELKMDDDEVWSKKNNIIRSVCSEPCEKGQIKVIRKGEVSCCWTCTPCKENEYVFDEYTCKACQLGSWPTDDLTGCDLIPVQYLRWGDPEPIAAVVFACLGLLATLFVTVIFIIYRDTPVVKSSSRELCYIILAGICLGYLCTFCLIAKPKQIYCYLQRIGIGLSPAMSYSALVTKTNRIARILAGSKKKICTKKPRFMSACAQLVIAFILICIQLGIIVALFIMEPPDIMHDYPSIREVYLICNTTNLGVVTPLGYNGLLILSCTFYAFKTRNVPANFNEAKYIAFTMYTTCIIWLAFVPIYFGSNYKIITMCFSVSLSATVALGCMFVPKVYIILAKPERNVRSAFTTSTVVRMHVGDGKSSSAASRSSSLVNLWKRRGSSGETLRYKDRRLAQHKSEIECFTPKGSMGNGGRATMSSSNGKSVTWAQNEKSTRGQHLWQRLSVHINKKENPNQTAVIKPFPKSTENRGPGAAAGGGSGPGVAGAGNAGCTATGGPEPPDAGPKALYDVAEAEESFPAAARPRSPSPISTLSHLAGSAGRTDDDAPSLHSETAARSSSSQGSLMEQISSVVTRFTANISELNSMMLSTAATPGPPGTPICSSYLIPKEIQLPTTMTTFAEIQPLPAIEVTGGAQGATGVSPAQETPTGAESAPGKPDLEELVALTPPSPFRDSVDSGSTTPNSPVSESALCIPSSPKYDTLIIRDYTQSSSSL
Conditions: not given; call rule not given here
In short, it runs like this: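 CHO cells stably expressing rat mGlu5; inhibition of quisqualate-stimulated calcium mobilization read by FLIPR. Values are geometric means of two or more experiments.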
In general terms: Calcium flux is commonly read through the fluorescence of an indicator in the cells.
On to `c1ccc(-c2ccc3cccnc3n2)cc1`, for which the pIC50 is 5.74. With `N#Cc1cccc(-c2ccc3cccnc3n2)c1`, the pIC50 was 6.94. Same read-out and setting: next, `Cc1ccc(-c2ccc3cccnc3n2)cc1C`: 7.35; `c1ccc(-c2cc3ncccc3cn2)cc1`: below 4.52. The same measure, in the same setting: then `Cc1cccc(-c2ccc3ccc(C)nc3n2)c1`, with 6.56; and `Cc1cc(C)cc(-c2cnc3cccnc3c2)c1`, with below 4.52. Consider `Cc1ccc2ccc(-c3cccc(C#N)c3)nc2n1`, for which the pIC50 was 6.32.

`Cc1ccc2ccc(-c3cc(F)cc(F)c3)nc2n1`: the pIC50 is 6.74. Still for that read-out and setting: next, `COc1cc(OC)cc(-c2cc3ncccc3cn2)c1`: 5.22.

For `Cc1cccc(-c2cnc3cccnc3c2)c1`, the negative logarithm of the IC50 (pIC50) is 4.80.

As to `Cc1ccc(-c2cnc3cccnc3c2)cc1C`, the pIC50 was 4.92.

With `Cc1ccc2cnc(-c3ccccc3)cc2n1`, the negative-log IC50 (pIC50) was below 4.52. Same read-out and setting: next, `Cc1cccc(-c2cc3nc(C)ccc3cn2)c1`: 6.17; `Cc1ccc2ccc(-c3cccc(Br)c3)nc2n1`: 7.32. Turning to `COc1cccc(-c2cc3nc(C)ccc3cn2)c1`, the pIC50 is 5.10.

As for `COc1cc(OC)cc(-c2cc3nc(C)ccc3cn2)c1`, the pIC50 is 6.46. Same read-out and setting: next, `COc1cc(C#N)cc(-c2cc3nc(C)ccc3cn2)c1`: 8.21.

For `Cc1cccc(-c2cc3ncccc3cn2)c1`, the pIC50 is 5.90. Consider `Cc1cc(F)cc(-c2cc3ncccc3cn2)c1`, for which the negative-log IC50 (pIC50) is 5.18.

On to `N#Cc1cc(F)cc(-c2cc3ncccc3cn2)c1`, for which the negative logarithm of the IC50 (pIC50) was 5.80. Regarding `COCOc1cc(C#N)cc(-c2cc3ncccc3cn2)c1`, the pIC50 is 6.33. Take `COc1cc(OC)cc(-c2ccc3cccnc3n2)c1`: the pIC50 was 7.17. Turning to `Cc1cc(F)cc(-c2cc3nc(C)ccc3cn2)c1`, the pIC50 was 5.53.

On to `N#Cc1cccc(-c2cnc3cccnc3c2)c1`, for which the negative logarithm of the IC50 (pIC50) was 4.73. Same read-out and setting: then `COc1cc(C#N)cc(-c2cc3ncccc3cn2)c1`, with 7.17; and `Cc1cccc(-c2ccc3cccnc3n2)c1`, with 6.65; and `Cc1ccc2ccc(-c3cccc(Cl)c3)nc2n1`, with 6.75. As for `COc1cc(C#N)cc(-c2cnc3cccnc3c2)c1`, the pIC50 was 7.26. Regarding `COc1cc(OC)cc(-c2ccc3ccc(C)nc3n2)c1`, the pIC50 was 7.29. The same measure, in the same setting: next, `Cc1ccc2ccc(-c3ccccc3)nc2n1`: 6.18.

In a further data set the test system is Rattus norvegicus. The data set can be described thus: Inhibition of change in hind paw weight distribution in monosodium iodoacetate-induced osteoarthritis rat model at 10 mg/kg, ip after 2 hrs. In kind it is organism-based. More on the design: dose 10 mg/kg, route intraperitoneal. The following applies: in vivo.
As for `COc1cc(OC)cc(-c2ccc3ccc(C)nc3n2)c1`, the outcome was Active.

The test system of a further data set is Rattus norvegicus. The data set can be described thus: Inhibition of change in hind paw weight distribution in monosodium iodoacetate-induced osteoarthritis rat model at 10 mg/kg, ip after 4 hrs. In kind it is organism-based. More on the design: dose 10 mg/kg, route intraperitoneal. The following applies: in vivo.
Take `COc1cc(OC)cc(-c2ccc3ccc(C)nc3n2)c1`: the result was Active.
